Results reported in ChEMBL document CHEMBL1134622, “Piperazine-based CCR5 antagonists as HIV-1 inhibitors. II. Discovery of 1-[(2,4-dimethyl-3-pyridinyl)carbonyl]-4- methyl-4-[3(S)-methyl-4-[1(S)-[4-(trifluoromethyl)phenyl]ethyl]-1-piperazinyl]- piperidine N1-oxide (Sch-350634), an orally bioavailable, potent CCR5 antagonist” (J Med Chem, 2001).

What was measured:
[1] = biological target: T1, C-C chemokine receptor type 5 (Homo sapiens, UniProt P51681); experiment: Binding affinity towards C-C chemokine receptor type 5
T1 sequence (P51681 whole entry): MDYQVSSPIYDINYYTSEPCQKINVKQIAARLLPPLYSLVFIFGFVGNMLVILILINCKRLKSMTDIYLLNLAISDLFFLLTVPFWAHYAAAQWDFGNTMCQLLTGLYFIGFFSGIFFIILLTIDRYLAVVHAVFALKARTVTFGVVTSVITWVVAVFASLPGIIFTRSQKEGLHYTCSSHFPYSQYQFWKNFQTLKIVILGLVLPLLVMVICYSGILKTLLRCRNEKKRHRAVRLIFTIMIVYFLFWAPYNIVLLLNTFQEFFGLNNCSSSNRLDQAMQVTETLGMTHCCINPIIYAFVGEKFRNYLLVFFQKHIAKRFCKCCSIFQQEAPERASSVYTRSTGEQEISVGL
Method in brief: (§1)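 CCR5 Ki in nM. Standard error 10%; assay-to-assay variability 2-3-fold.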

Rattus norvegicus = experiment: Pharmacokinetic characterization measured on oral blood levels in rat at 10 mg/kg (0-6 hr); type: ADME, organism-based; design: time < 6 hr, dose 10 mg/kg, route oral; conditions: in vivo
Method in brief: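 Rats given compound orally at 10 mg/kg. Plasma concentrations followed over 6 h. Blood levels expressed as AUC (0-6 h) of the concentration-time plot, in ng/mL h.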

U-87 MG [2] = experiment: Inhibition of the entry of HIV-1 reporter virus (ADA) into U-87 cells; type: functional, cell-based, U-87MG ATCC; conditions: Homo sapiens
Method in brief: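 Single-cycle infectivity assay in U-87 cells with HIV-1 reporter virus (ADA). IC50 is the concentration giving 50% inhibition of viral entry. 95% confidence limit within 1 log; intra-assay variation under 0.5 log.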

U-87 MG [3] = experiment: Inhibition of the entry of HIV-1 reporter virus (JrF1) into U-87 cells; type: functional, cell-based, U-87MG ATCC; conditions: Homo sapiens
Method in brief: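 Entry of HIV-1 reporter virus (JrFl) into U-87 cells. IC50 is the concentration inhibiting entry by 50%. 95% confidence limit within 1 log; intra-assay variation under 0.5 log.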

[4] = Time required for the maximum plasma concentration in rat blood levels at 10 mg/kg; type: ADME, organism-based; design: dose 10 mg/kg
Cynomolgus monkey [5] = experiment: Area under concentration curve in cynomolgus monkey after oral administration; type: ADME, organism-based, Macaca fascicularis; conditions: in vivo
Method in brief: (§2)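 Beagle dogs and cynomolgus monkeys. IV dose 1 mg/kg. Oral dose 3 mg/kg in dog, 10 mg/kg in monkey. Plasma sampled over 0-24 h. […] Bioavailability is dose-corrected from oral vs iv AUC.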

[6] = Maximum plasma concentration after oral administration in monkey; type: ADME, organism-based; design: route oral; conditions: simiiformes; method in brief: as §2
[7] = Maximum plasma concentration after oral administration in dog; type: ADME, organism-based, Canis lupus familiaris; design: route oral; method in brief: as §2
Canis familiaris [8] = experiment: Area under concentration curve in Beagle dogs after iv administration (0-24 hr); type: ADME, organism-based, Canis lupus familiaris; design: time < 24 hr, route intravenous; conditions: dog, in vivo; method in brief: as §2
[9] = biological target: T1, C-C chemokine receptor type 5; experiment: Binding affinity at C-C chemokine receptor type 5; method in brief: as §1
[10] = Bioavailability in monkey after oral administration.; type: ADME, organism-based; conditions: simiiformes, in vivo, read-out: BA; method in brief: as §2
Canis familiaris [11] = experiment: Area under concentration curve in Beagle dogs after oral administration (0-24 hr); type: ADME, organism-based, Canis lupus familiaris; design: time < 24 hr, route oral; conditions: dog, in vivo; method in brief: as §2
[12] = Plasma concentration after 0 hours of intravenous administration in cunomolgus monkey; type: ADME, organism-based, Macaca fascicularis; conditions: cynomolgus monkey; method in brief: as §2
[13] = biological target: T2, Muscarinic acetylcholine receptor M2 (Homo sapiens, UniProt P08172); experiment: Binding affinity against muscarinic acetylcholine receptor M2
T2 sequence (P08172 whole entry): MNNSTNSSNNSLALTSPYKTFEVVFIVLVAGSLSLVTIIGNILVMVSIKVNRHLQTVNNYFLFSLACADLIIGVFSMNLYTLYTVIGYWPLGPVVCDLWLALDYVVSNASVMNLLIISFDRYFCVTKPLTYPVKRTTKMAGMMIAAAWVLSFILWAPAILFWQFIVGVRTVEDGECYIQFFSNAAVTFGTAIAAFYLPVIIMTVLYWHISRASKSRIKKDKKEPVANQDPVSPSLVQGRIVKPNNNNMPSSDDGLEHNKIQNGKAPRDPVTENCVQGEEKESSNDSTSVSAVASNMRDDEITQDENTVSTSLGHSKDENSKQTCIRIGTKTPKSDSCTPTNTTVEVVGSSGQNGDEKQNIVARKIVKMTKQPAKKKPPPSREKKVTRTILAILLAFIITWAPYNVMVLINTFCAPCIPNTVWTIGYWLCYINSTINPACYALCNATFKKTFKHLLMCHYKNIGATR

[14] = Plasma concentration after 0 hours of intravenous administration in dog; type: ADME, organism-based, Canis lupus familiaris; conditions: read-out: Co; method in brief: as §2
[15] = Bioavailability in dog after oral administration.; type: ADME, organism-based, Canis lupus familiaris; conditions: in vivo, read-out: BA; method in brief: as §2
Cynomolgus monkey [16] = experiment: Area under concentration curve in cynomolgus monkey after iv administration; type: ADME, organism-based, Macaca fascicularis; conditions: in vivo; method in brief: as §2
[17] = Time required for the maximum plasma concentration in rat.; type: ADME, organism-based
[18] = Plasma concentration after 6 hours of oral administration in rat; type: ADME, organism-based; conditions: read-out: C6h
[19] = Half life determined after iv administration to monkey; type: ADME, organism-based; conditions: simiiformes, in vivo; method in brief: as §2
[20] = Half life determined after iv administration to dog; type: ADME, organism-based, Canis lupus familiaris; conditions: in vivo; method in brief: as §2
[21] = biological target: T1, C-C chemokine receptor type 5; experiment: Inhibitory activity against C-C chemokine receptor type 5; method in brief: as §1

| Ki [1] [nM] | AUC (Rattus norvegicus) [ng·h/mL] | IC50 (U-87 MG [2]) [nM] | Structure (SMILES) | further results |
| --- | --- | --- | --- | --- |
| 440 | – | – | Cc1cccc(C)c1C(=O)N1CCC(N2CCN(Cc3ccc(I)cc3)CC2)CC1 | – |
| 5 | 2540 | 3.2 | Cc1cccc(O)c1C(=O)N1CCC(C)(N2CCN([C@@H](C)c3ccc(C(F)(F)F)cc3)[C@@H](C)C2)CC1 | – |
| 15 | 384 | 4 | Cc1cccc(O)c1C(=O)N1CCC(C)(N2CCN([C@@H](C)c3ccc(S(C)(=O)=O)cc3)[C@@H](C)C2)CC1 | – |
| 20 | – | – | Cc1cccc(C)c1C(=O)N1CCC(N2CCN([C@@H](C)c3ccc(I)cc3)[C@@H](C)C2)CC1 | IC50 (U-87 MG [3]): 7 nM |
| 5 | 447 | 0.8 | C[C@H]1CN(C2(C)CCN(C(=O)c3c(N)cccc3Cl)CC2)CCN1[C@@H](C)c1ccc(S(C)(=O)=O)cc1 | – |
| 3 | – | 0.5 | Cc1cccc(C)c1C(=O)N1CCC(C)(N2CCN([C@@H](C)c3ccc(S(C)(=O)=O)cc3)[C@@H](C)C2)CC1 | – |
| 12 | 1980 | 2 | C[C@H]1CN(C2(C)CCN(C(=O)c3c(N)cccc3Cl)CC2)CCN1[C@@H](C)c1ccc(I)cc1 | – |
| – | 3900 | 0.5 | Cc1ccnc(C)c1C(=O)N1CCC(C)(N2CCN([C@@H](C)c3ccc(C(F)(F)F)cc3)[C@@H](C)C2)CC1 | Tmax [4]: 1.5 h; AUC (Cynomolgus monkey [5]): 2740 ng·h/mL; Cmax [6]: 281 ng/mL; Cmax [7]: 226 ng/mL; AUC (Canis familiaris [8]): 1610 ng·h/mL; Ki [9]: 2.3 nM; bioavailability [10]: 27.5%; AUC (Canis familiaris [11]): 1580 ng·h/mL; C0 at 0 h [12]: 390 ng/mL; Ki [13]: 2500 nM; concentration at 0 h [14]: 346 ng/mL; bioavailability [15]: 33%; AUC (Cynomolgus monkey [16]): 996 ng·h/mL |
| 62 | – | – | Cc1cccc(C)c1C(=O)N1CCC(C)(N2CCN(Cc3ccc(I)cc3)CC2)CC1 | – |
| 1 | 922 | 0.4 | Cc1cccc(C)c1C(=O)N1CCC(C)(N2CCN([C@@H](C)c3ccc(C(F)(F)F)cc3)[C@@H](C)C2)CC1 | – |
| 5 | 822 | 1 | Cc1cccc(C)c1C(=O)N1CCC(C)(N2CCN([C@@H](C)c3ccc(I)cc3)[C@@H](C)C2)CC1 | – |
| 30 | – | – | Cc1cccc(C)c1C(=O)N1CCC(N2CCN(Cc3ccc(I)cc3)[C@@H](C)C2)CC1 | – |
| – | 9240 | 1 | Cc1cc[n+]([O-])c(C)c1C(=O)N1CCC(C)(N2CCN([C@@H](C)c3ccc(C(F)(F)F)cc3)[C@@H](C)C2)CC1 | AUC (Cynomolgus monkey [5]): 15400 ng·h/mL; Cmax [6]: 1420 ng/mL; Cmax [7]: 690 ng/mL; AUC (Canis familiaris [8]): 3240 ng·h/mL; Tmax [17]: 2.5 h; Ki [9]: 7 nM; bioavailability [10]: 59%; AUC (Canis familiaris [11]): 6290 ng·h/mL; concentration at 6 h [18]: 1300 ng/mL; half-life [19]: 4 h; Ki [13]: 250 nM; half-life [20]: 6 h; bioavailability [15]: 65%; AUC (Cynomolgus monkey [16]): 2610 ng·h/mL |
| 23 | – | – | Cc1cccc(C)c1C(=O)N1CCC(N2CCN([C@@H](C)c3ccc(Br)cc3)[C@@H](C)C2)CC1 | IC50 [21]: 6 nM |
| 5 | 1870 | 1.2 | C[C@H]1CN(C2(C)CCN(C(=O)c3c(N)cccc3Cl)CC2)CCN1[C@@H](C)c1ccc(C(F)(F)F)cc1 | – |
| 8 | – | – | Cc1cccc(C)c1C(=O)N1CCC(C)(N2CCN(Cc3ccc(I)cc3)[C@@H](C)C2)CC1 | IC50 (U-87 MG [3]): 2.7 nM |
| 275 | – | – | Cc1cccc(C)c1C(=O)N1CCC(N2CCN([C@@H](C)c3ccccc3)[C@@H](C)C2)CC1 | – |
| 7 | 2810 | 1 | Cc1cccc(O)c1C(=O)N1CCC(C)(N2CCN([C@@H](C)c3ccc(I)cc3)[C@@H](C)C2)CC1 | – |
